Hits are enriched below; roughly 1.5% of the tested compounds scored in any of these assays.
APJ antag – antagonists of human APJ apelin receptor; P35414; CHO-K1 APJ beta-arrestin complementation, luminescence; inhibition, % at 20 µM; 330,000 tested, 0.32% active; AID 2521;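 active means inhibition above about 40% at 20 µM, limit read from the data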;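 further: cells challenged with 10 nM apelin-13 agonist together with compound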
Target sequence (P35414 whole entry, looked up): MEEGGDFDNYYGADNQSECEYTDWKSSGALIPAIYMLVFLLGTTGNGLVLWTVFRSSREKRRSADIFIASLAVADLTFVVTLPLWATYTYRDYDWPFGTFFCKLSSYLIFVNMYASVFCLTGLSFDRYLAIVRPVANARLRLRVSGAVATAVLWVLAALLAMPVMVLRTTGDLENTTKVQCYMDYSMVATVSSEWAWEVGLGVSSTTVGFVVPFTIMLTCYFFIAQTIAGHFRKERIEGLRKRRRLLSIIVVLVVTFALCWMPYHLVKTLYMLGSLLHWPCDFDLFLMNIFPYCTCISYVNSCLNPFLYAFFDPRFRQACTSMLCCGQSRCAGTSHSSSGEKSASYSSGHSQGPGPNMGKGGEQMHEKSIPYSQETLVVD
EBI2 block – EBI2 (human) antagonism; P32249; EBI2 beta-arrestin recruitment, luminescence, 7a,25-OHC stimulated; inhibition, % at 5 µM; 360,000 tested, 0.81% active; AID 651636; in the data active means inhibition above about 38%;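 further: enzyme fragment complementation signal reports receptor beta-arrestin coupling in cells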
APJ ag – activates the human apelin receptor APJ. activation, % at 20 µM. 330,000 tested, 0.11% active. CHO-K1 APJ PathHunter beta-arrestin, luminescence; 0% DMSO wells, 100% apelin;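 active means activation more than six SD over the plate average, tested at 20 µM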
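Assay system – PathHunter CHO-K1 APJ (AGTRL-1) beta-arrestin reporter cells · Compound – one dose, 20 µM compound, 1% DMSO · Timing – compound 90 min 25 °C, reagent 1 h · Measured by – luminescence from split beta-galactosidase complementation, Galacton Star/Emerald II substrate · Measure – beta-arrestin recruitment to APJ as agonist activity, luminescent signal · Benchmarks – DMSO vs Apelin-13 10 nM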
CXCR6 inh – CXCR6 (human) receptor inhibition. inhibition, % at 20 µM. O00574. 360,000 tested, 0.36% active. CHO-K1 PathHunter CXCR6 beta-arrestin, luminescence. AID 602244; in the data active means inhibition above about 34%, passing the limit was not always enough;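 further: antagonist mode with CXCL16 agonist at 10 nM final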
CCR6 antagonist – antagonists of human CCR6 receptor; P51684; inhibition, % at 20 µM; 340,000 tested, 0.49% active; AID 493098; CHO-K1 CCR6 PathHunter beta-arrestin, luminescence, CCL20-stimulated;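 active means compounds whose inhibition of the agonist-driven luminescence signal at 20 µM reaches about 50%, limit read from the data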;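 further: cells stimulated with CCL20 at 14 nM final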
EBI2 conf – EBI2 (human) antagonism, single concentration confirmation; shares compounds with EBI2 block; EBI2 beta-arrestin luminescence, 7a,25-OHC antagonism; inhibition, % at 5 µM; 2,400 tested, 29% active;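 active means inhibition of at least 50%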
EBI2 ag – EBI2 agonism counter-screen; activation, % at 5 µM; EBI2-expressing cells, agonist mode, luminescence, 60 min; 0% vehicle, 100% 7α,25-dihydroxycholesterol control; shares compounds with EBI2 block; 2,400 tested, under 10 active;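 active means activation of at least 50%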
bGal counter – inhibits E. coli beta-galactosidase, counter-screen for EBI2 antagonists; inhibition, % at 5 µM; AID 652176; 2,400 tested, 1% active; shares compounds with EBI2 block; purified beta-galactosidase, luminescent Galacton Star, 15 min;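 active means replicate-average signal at least 3 plate SD below neutral wells, shown as high inhibition, flagging enzyme-inhibiting false positives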;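 further: higher means stronger loss of beta-gal luminescence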
Each line names hits and unclear results; the compound was inactive in the other large screens (follow-up assays come after a bar, where shown).

Cc1ccc(OCCNC(=O)c2cc(C(=O)NCCOc3ccc(C)cc3)cc([N+](=O)[O-])c2)cc1	EBI2 block 47.2 | EBI2 conf inactive | EBI2 ag inactive | bGal counter inactive
O=C(Nc1cc(C(F)(F)F)ccc1N1CCOCC1)c1ccc2ccccc2n1	EBI2 block 44.3 | EBI2 conf inactive | EBI2 ag inactive | bGal counter inactive
O=C(NC1CC2CCC(C1)N2Cc1ccccc1)c1ccccc1Cl (stereo unspecified)	none
CCO[C@H]1OC(C(=O)N2CCN(Cc3ccc4c(c3)OCO4)CC2)=C[C@@H](c2ccc3c(c2)OCO3)[C@@H]1CCCO	none
CCN1CCN(C(=O)/C=C/c2ccc3c(c2)OCO3)CC1	EBI2 block 66.0 | EBI2 conf inactive | EBI2 ag inactive | bGal counter inactive
O=C(/C=C/c1ccc(F)cc1)N1CCN(S(=O)(=O)/C=C/c2ccccc2)CC1	EBI2 block 94.6 | EBI2 conf 88.9 | EBI2 ag inactive | bGal counter inactive
COc1ccccc1-c1cnc2c(Nc3cccc(OC(F)(F)C(F)F)c3)nccn12	EBI2 block 68 (no result: APJ antag, APJ ag, CCR6 antagonist) | EBI2 conf inactive | EBI2 ag inactive | bGal counter inactive
Cc1c(C(=O)N2CCN(CCc3ccccc3)CC2)oc2ccccc12	none
O=C(Nc1ncc(Cc2ccccc2)s1)C1COc2ccccc2O1 (stereo unspecified)	none
COc1ccccc1N1CCN(C(=O)/C=C/c2cccc([N+](=O)[O-])c2)CC1	none
N#CCCN(C(=O)COC(=O)CCNS(=O)(=O)c1ccccc1)c1ccccc1	none
CCOC(=O)[C@]12CCCC=C1N(Cc1cccc3ccccc13)C(=O)[C@H](CC(=O)NCCc1ccccc1OC)C2	none (no result: APJ antag, APJ ag, CCR6 antagonist)
O=C(O)c1cc(-c2ccccc2)n[nH]1	none
Cc1cccc(C)c1NC(=O)C(=O)NCCOc1ccc(Cl)cc1	EBI2 block 51.3 | EBI2 conf inactive | EBI2 ag inactive | bGal counter inactive
O=C(COc1ccc(Cl)cc1)N1CCN(C(=O)c2cccc(F)c2)CC1	EBI2 block 86 | EBI2 conf 68 | EBI2 ag inactive | bGal counter inactive
O=c1[nH]c(CSc2ccccn2)nc2c1oc1ccccc12	none
Cc1cc(NC(=O)CCN2CCN(C/C=C/c3ccccc3)CC2)ccc1Br	none
CCS(=O)(=O)N1N=C(c2cccc(NS(C)(=O)=O)c2)CC1c1ccc(C)cc1 (stereo unspecified)	none
O=C(Cc1ccc(F)cc1)NCCc1ccc(F)cc1	none
COc1ccc(OCCNC(=O)C(c2ccccc2)c2ccccc2)cc1	EBI2 block 85 | EBI2 conf 52 | EBI2 ag inactive | bGal counter inactive
O=C(O)c1cnn(-c2nc(-c3ccc(F)cc3)cs2)c1C(F)(F)F	none
O=C1CCN(Cc2ccccc2)C=C1C(=O)c1ccccc1	none (no result: APJ antag, APJ ag)
CCN(CC)CCSc1nnc2c3cc(C)ccc3n(Cc3ccccc3)c2n1	EBI2 block 74.1 | EBI2 conf 51.9 | EBI2 ag inactive | bGal counter inactive
COc1ccc(-c2cc3nc(C)c(CCC(=O)NCc4ccc(F)cc4)c(C)n3n2)c(OC)c1	EBI2 block 53 | EBI2 conf inactive | EBI2 ag inactive | bGal counter inactive
COC(=O)c1ccc2nc(C3CCCCC3)c(Cc3ccccc3)n2c1	EBI2 block 51 (no result: APJ antag, APJ ag, CCR6 antagonist) | EBI2 conf 65 | EBI2 ag inactive | bGal counter inactive
COc1ccc(N=C2C(=Nc3ccc(OC)cc3)N(c3ccc(OC)cc3)C(=S)N2c2ccccc2)cc1	EBI2 block 64 | EBI2 conf inactive | EBI2 ag inactive | bGal counter inactive
CSc1ccc(CCNC(=O)c2ccc(CS(=O)Cc3ccc(Cl)cc3)o2)cc1 (stereo unspecified)	EBI2 block 54 | EBI2 conf inactive | EBI2 ag inactive | bGal counter inactive
Cc1cc(C)n2nc(C(=O)N3CCCC(N4CCN(c5ccccc5C)CC4)C3)cc2n1 (stereo unspecified)	none
Cc1ccc(CNC(=O)c2ccc(-n3cccc3)cc2)cc1	EBI2 block 47 (no result: APJ antag, APJ ag) | EBI2 conf inactive | EBI2 ag inactive | bGal counter inactive
Cc1ccsc1CNC(=O)C1(C)CCCN1CC(C)C (stereo unspecified)	none (no result: APJ antag, APJ ag, CCR6 antagonist)
O=C(CN1C2CCCC1CC(NC(=O)c1ccco1)C2)Nc1ccccc1 (stereo unspecified)	none
O=C(c1ccc(-c2ccccc2)cc1)N1CCN(c2ncccn2)CC1	EBI2 block 49 | EBI2 conf inactive | EBI2 ag inactive | bGal counter inactive
O=C(COc1ccccc1)N1CCN(c2ccc([N+](=O)[O-])c(N3CCCCC3)c2)CC1	EBI2 block 50 | EBI2 conf inactive | EBI2 ag inactive | bGal counter inactive
S=C(NCC1CCCO1)N1CCN(c2nc(-c3ccccc3)cs2)CC1 (stereo unspecified)	EBI2 block 40.2 | EBI2 conf inactive | EBI2 ag inactive | bGal counter inactive
O=C(Nc1ccc(OC(F)F)cc1)c1cc(S(=O)(=O)N2CCOCC2)ccc1N1CCCC1	none (no result: APJ antag, APJ ag)
O=C(O)c1ccc(COc2ccc3c4c(c(=O)oc3c2)CCC4)o1	none
Cc1ccc(C(=O)N2N=C(c3cccc(NS(C)(=O)=O)c3)CC2c2cccs2)cc1 (stereo unspecified)	none
COc1ccc(/C=N/NC(=O)CNC(=O)/C=C/c2ccccc2OC)cc1	EBI2 block 77 | EBI2 conf 57 | EBI2 ag inactive | bGal counter inactive
Cc1ccccc1Cn1nnc(C(=O)Nc2cccc(C)c2C)c1N	EBI2 block 43 | EBI2 conf inactive | EBI2 ag inactive | bGal counter inactive
CCN1CCN(CC(O)COc2cccc(OC)c2)CC1 (stereo unspecified)	none
CCO/C=C/C(O)(CNC(=O)c1ccc(C(C)(C)C)cc1)C(F)(F)F (stereo unspecified)	none
CCC(=O)N1CCc2cc(S(=O)(=O)NC(C(=O)NC3CCCc4ccccc43)C(C)C)ccc21 (stereo unspecified)	none
COc1ccc([C@H]2CC(=O)C=C(c3ccc(Cl)c(Cl)c3)C2)cc1	EBI2 block 80 | EBI2 conf 57 | EBI2 ag inactive | bGal counter inactive
CC(C)(C)c1ccc(/C=N/Nc2nncn2N)cc1	none
CCOc1ccc(C(O)C(CN2CCOCC2)c2ccccc2)cc1 (stereo unspecified)	none
CC(C)c1ccc(NC(=S)Nc2ccc3cn[nH]c3c2)cc1	EBI2 block 50 | EBI2 conf inactive | EBI2 ag inactive | bGal counter inactive
CSc1ccc(/C=N/NC(=O)CN2CCN(Cc3ccc(Cl)cc3)CC2)cc1	EBI2 block 50 | EBI2 conf inactive | EBI2 ag inactive | bGal counter inactive
